Screening results deposited in PubChem BioAssay by several laboratories.
An excerpt weighted towards active compounds, which were near 2.6% of everything screened.
NadD block: blocks S. aureus nicotinate mononucleotide adenylyltransferase. purified NadD enzyme, colorimetric absorbance read-out. inhibition, % at 20 µM. 0.78% of 360,000 active; in the data active = inhibition above about 26%
LMPTP inh: blocks human LMPTP phosphatase | inhibition, % at 20 µM | P24666 | 0.22% of 360,000 active | recombinant LMPTP-A, OMFP fluorogenic substrate, fluorescence intensity;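 active = compounds that cut the enzyme signal by at least half of the control window in the single-dose screen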;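 also: plate controls were DMSO wells with enzyme plus substrate for no effect and substrate without enzyme for full effect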
Target sequence (P24666 whole entry, looked up): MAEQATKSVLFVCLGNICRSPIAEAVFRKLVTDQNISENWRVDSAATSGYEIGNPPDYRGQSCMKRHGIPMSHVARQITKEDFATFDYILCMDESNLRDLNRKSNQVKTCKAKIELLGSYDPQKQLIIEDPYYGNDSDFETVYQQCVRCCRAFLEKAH
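Test system: LMPTP-A, protein tyrosine phosphatase of low molecular weight; Input: 0.625 nM enzyme; Incubation: 50 min dark incubation at room temperature; Signal: endpoint fluorescence intensity from OMFP dephosphorylation; Read-out basis: % inhibition versus control wells.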
STEP block: STEP (human) phosphatase inhibition. P54829. recombinant STEP, OMFP fluorogenic substrate, fluorescence. inhibition, % at 20 µM. 0.25% of 360,000 active. AID 588621;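 active = inhibition at 20 µM, scaled per plate between control wells, above about 37%, limit read from the data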;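 also: 0% = DMSO with enzyme and substrate and 100% = substrate only without enzyme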
Target sequence (P54829 whole entry, looked up): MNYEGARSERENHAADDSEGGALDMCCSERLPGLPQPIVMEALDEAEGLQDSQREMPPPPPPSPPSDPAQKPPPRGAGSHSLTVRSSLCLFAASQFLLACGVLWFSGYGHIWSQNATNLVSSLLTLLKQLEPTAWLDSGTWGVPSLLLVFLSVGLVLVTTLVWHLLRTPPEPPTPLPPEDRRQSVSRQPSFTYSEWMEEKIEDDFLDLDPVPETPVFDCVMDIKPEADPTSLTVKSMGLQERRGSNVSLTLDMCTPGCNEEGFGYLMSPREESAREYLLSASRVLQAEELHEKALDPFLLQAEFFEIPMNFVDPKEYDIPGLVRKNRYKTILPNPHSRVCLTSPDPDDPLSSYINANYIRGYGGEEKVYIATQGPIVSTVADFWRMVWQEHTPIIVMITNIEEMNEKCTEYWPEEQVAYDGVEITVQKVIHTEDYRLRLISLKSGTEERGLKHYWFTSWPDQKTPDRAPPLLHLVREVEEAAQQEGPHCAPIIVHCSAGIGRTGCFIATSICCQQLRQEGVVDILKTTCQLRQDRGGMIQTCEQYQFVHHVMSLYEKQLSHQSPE
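System: STEP (striatal-enriched tyrosine phosphatase) enzyme, cell-free; medium: Bis-Tris pH 6.0 buffer with DTT, detergent; dosing: 20 µM, 1% DMSO; times: reaction 20 min, ambient temperature; detection: fluorescence, 480/540 nm; read-out basis: normalized % inhibition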
Scp1 inh: blocks human Scp-1 phosphatase activity; 0.88% of 340,000 active; Recombinant Scp1, phosphopeptide, malachite green phosphate absorbance; inhibition, % at 20 µM;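 active = inhibition above about 50% at 20 µM, limit read from the data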;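 also: plate controls were DMSO wells with enzyme for no effect and wells lacking enzyme for full effect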
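System: truncated SCP-1 phosphatase (76-261aa); medium: Tris acetate buffer pH 5.5 with MgCl2 and Tween-20; incubation: 45 min room-temperature reaction, 5 min colour, 30 min stabiliser; compound: single 20 µM dose, 1% DMSO; reagent: Phosphorylated 17-residue peptide substrate; read-out: % inhibition at 20 µM; technique: colorimetric free-phosphate detection, absorbance 630 nm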
rCAG binder: binds r(CAG) RNA repeats; inhibition, % at 3 µM; 1.3% of 370,000 active; r(CAG) RNA repeat, TO-PRO-1 dye displacement fluorescence;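 active = inhibition above the plate cutoff, the mean of all test compounds on that plate plus 3 SD, cut at about 35% in these data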;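 also: 0% = DMSO alone and 100% = 100 µM mitoxantrone as full dye displacement; higher means more dye released from RNA so lower well fluorescence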
rCAG binder conf: r(CAG) RNA repeat binding, confirmation | shares compounds with rCAG binder | TO-PRO-1 dye displacement fluorescence | inhibition, % at 3 µM | 70% of 4,300 active;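 active = inhibition above a per-plate cutoff, the mean inhibition of sample wells plus 3 SD, cut at about 35% in these data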;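 also: loss of TO-PRO-1 fluorescence as compound displaces dye from 1x1 AA loop RNA; 0% = DMSO only wells and 100% = 100 µM mitoxantrone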
dCAG dye counter: counter-screen for rCAG RNA binders: DNA CAG dye complex inhibitors. AID 652068. shares compounds with rCAG binder. 94% of 4,300 active. inhibition, % at 3 µM. d(CAG) DNA oligo TO-PRO-1 dye displacement, fluorescence;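 active = inhibition above its plate's cutoff, the mean test-well inhibition plus 3 SD, cut at about 4.8% in these data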;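 also: 0% = DNA dye mix with DMSO and 100% = 100 µM mitoxantrone; hits displace the dye from DNA and so lower well fluorescence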
DNA CAG DR: counter-screen for rCAG binders: inhibitors of DNA CAG TO-PRO-1 complex | shares compounds with rCAG binder | DNA CAG/GTC duplex TO-PRO-1 dye displacement fluorescence | IC50, µM | 20% of 250 active | AID 686960; in the data active = IC50 below about 10 µM
* marks the source's active call; other numbers are inactive results; i = inactive; nt = no result given.

SMILES	NadD block	LMPTP inh	STEP block	Scp1 inh	rCAG binder	rCAG binder conf	dCAG dye counter	others
N#C/C(=N\Nc1ccc(Cl)cc1)C(=O)c1ccccc1	0.7	-1.0	2.6	-11.5	58.9*	58.0*	14.0*
CCOC(=O)CC(=O)CSc1nc2c(sc(=S)n2-c2ccc(C)c(C)c2)c(=O)[nH]1	4.1	0.4	1.2	-6.5	70.4*	63.0*	23.4*
COc1ccc(-n2c(SCC(=O)Nc3ccc(S(=O)(=O)Nc4nccs4)cc3)nnc2-c2cccs2)cc1	nt	nt	nt	nt	72.6*	71.6*	32.9*	DNA CAG DR=i
COC(=O)[C@@]12CCCCC3=C1N(CCC3)C(=O)[C@H]2CC(=O)N1CCOCC1	nt	nt	nt	nt	0.3	nt	nt
CCc1nnc(NS(=O)(=O)c2ccc(NC(=O)c3cc(Cl)ccc3[N+](=O)[O-])cc2)s1	9.3	-0.2	0.1	0.8	45.2*	24.9	5.9*
O=C1C=C[C@H]2CC[C@@H](O)[C@@H]1[C@@H]2Sc1ccccc1	nt	nt	nt	nt	4.9	nt	nt
COc1ccc(Cc2nnc(SCC(=O)Nc3ccccc3)[nH]c2=O)cc1	3.5	-1.0	-1.0	40.6	12.9	nt	nt
CCOC(=O)NC(=O)/C(C#N)=N\Nc1ccc(Cl)cc1	0.8	-1.3	-2.4	-7.1	23.9	nt	nt
CCCCc1ccc(NC(=O)CSCc2cc(=O)[nH][nH]2)cc1	3.6	-2.8	-5.4	-4.3	42.4*	14.6	4.5*
CCn1c(=NC(=O)c2cccc(N3C(=O)CCC3=O)c2)sc2c(C)ccc(OC)c21	-9.3	3.3	0.6	-6.8	2.7	nt	nt
CCc1nnc(NS(=O)(=O)c2ccc(NC(=O)CCC(=O)O)cc2)s1	3.7	-1.8	-1.2	-5.1	-2.2	nt	nt
CCOC(=O)[C@@]12CCCC3=C1N(CCC3)C(=O)[C@H]2CC(=O)N1CCN(C(=O)C2CC2)CC1	nt	nt	nt	nt	-3.7	nt	nt
C=CCN1C[C@@H](COCc2ccccc2)Oc2cccc(F)c2S1(=O)=O	nt	nt	nt	nt	-0.6	nt	nt
CCCCN(C)C(=O)CNc1nnnn1-c1ccccc1	nt	nt	nt	nt	0.8	nt	nt
O=C(Nc1nncs1)c1cc(-c2ccco2)nc2ccccc12	5.6	1.1	-2.7	-15.3	47.8*	15.9	7.1*
CC(C)C(=O)N(c1cc2sc(=O)oc2c2ccccc12)S(=O)(=O)c1cccs1	-1.0	-0.3	4.6	-1.5	77.5*	48.0*	22.5*
CCCCSc1nsc(NC(C)=O)n1	-5.3	-0.7	1.1	-11.2	4.7	nt	nt
COc1cc(/C=C2\SC(=Nc3ccccc3)N(Cc3ccco3)C2=O)ccc1OC(C)C(=O)O (centres undefined)	10.1	0.5	-0.4	-1.3	66.9*	70.6*	28.9*	DNA CAG DR=i
COc1ccc([C@@H]2CC=C(C(=O)O)[C@H](c3ccc(Cl)cc3)N2S(=O)(=O)c2ccccc2C)cc1	0.9	0.4	-1.1	-0.2	47.2*	60.0*	24.7*
Cc1ccc(C)c(S(=O)(=O)Nc2ccccc2C(=O)Nc2ccc(S(=O)(=O)Nc3ncccn3)cc2)c1	7.0	0.1	-7.5	-10.7	77.4*	50.6*	18.2*
CCOC(=O)[C@@]12CN(C(=O)OC(C)(C)C)CC=C1N(Cc1ccc(OC)cc1)C(=O)[C@H]2CC(=O)N1CCC(c2ccccc2)CC1	nt	nt	nt	nt	2.3	nt	nt
Cc1ccc(S(=O)(=O)NCC(=O)N2CCN(c3ccccn3)CC2)cc1C	nt	nt	nt	nt	-0.5	nt	nt
Cc1ccc(Cn2cc(COC(=O)NCC(C)C)nn2)cc1	nt	nt	nt	nt	0.3	nt	nt
CC(C)CCCCCCCCc1cccc(O)c1C(=O)O	nt	nt	nt	nt	89.4*	86.5*	52.0*
Cc1nn(-c2ccccc2)c(C)c1/C=N/NC(=O)c1ccccc1NS(=O)(=O)c1cccs1	15.4	-0.6	-4.7	-6.3	61.7*	60.4*	21.3*
SMILES	NadD block	LMPTP inh	STEP block	Scp1 inh	rCAG binder	rCAG binder conf	dCAG dye counter	others
Cc1ccc(S(=O)(=O)c2c(N)n(NC(=O)c3ccccc3C)c3nc4ccccc4nc23)cc1	19.9	2.7	-2.8	8.0	35.5*	35.6*	13.3*
CN(C)/C=C1\C(=O)ON=C1c1ccccc1	-7.1	-0.8	-4.9	-3.1	6.8	nt	nt
NC(Cc1ccc(O)cc1)C(=O)NN=Cc1ccccc1Cl (centres undefined)	nt	nt	nt	nt	5.6	nt	nt
Cc1ccc([C@H]2C(C(=O)O)=CC[C@@H](c3ccc(Cl)c(Cl)c3)N2S(=O)(=O)c2ccc(C)cc2)cc1	22.0	3.2	-0.1	-19.6	88.3*	85.2*	53.7*
N#Cc1ccc(/C=C2\CC3(OC(=O)c4ccco4)CCCN2C3)cc1 (centres undefined)	nt	nt	nt	nt	1.1	nt	nt
COC(=O)c1scc(C#N)c1N/N=C(\C#N)S(=O)(=O)c1ccc(Cl)cc1	4.2	-0.2	-2.9	-10.5	40.8*	66.1*	20.8*
Nc1[nH]c(C(=O)c2ccccc2)c(-c2ccc(Cl)c(F)c2)c1C(=O)c1c[nH]c2ccccc12	nt	nt	nt	nt	7.9	nt	nt
COc1ccc(OC)c(Nc2nc(-c3cccs3)cs2)c1	-1.1	5.2	0.7	-17.7	17.6	nt	nt
Cc1nn(C(C)C(=O)NC2C(=O)N3C(C(=O)O)=C(CSc4nnnn4C)CSC23)cc1Cl (centres undefined)	4.3	-0.4	3.5	31.5	5.3	nt	nt
Cc1ccc(S(=O)(=O)N2[C@@H](c3ccccc3)C(C(=O)O)=CC[C@H]2c2ccc(Cl)c(Cl)c2)cc1	6.9	0.4	-2.9	-11.0	60.7*	80.5*	48.2*
Cc1ccc(C)c(/C=C(\C(=O)O)c2ccc(S(=O)(=O)N3CCCCC3)s2)c1	9.6	2.5	3.6	39.9	46.7*	45.2*	18.5*
COc1ccc(Cl)cc1NC(=S)NNC(=O)C1(C)CC1(Cl)Cl (centres undefined)	4.6	-0.3	0.7	10.3	43.0*	25.3	5.5*
O=C(COc1ccccc1[N+](=O)[O-])Nc1cccc(C(=O)Nc2ccccc2C(=O)O)c1	4.8	-1.4	3.8	-5.0	68.6*	79.6*	45.1*
Cc1ccc(C(=O)NCc2ccc3c(c2)OCO3)c(Cl)c1	0.6	0.0	-0.4	nt	-0.3	nt	nt
